Broadly, the viability is a read-out of living cells in per cent, often relative to untreated cells. The term inhibition denotes the drop in the measured response relative to a control, in per cent.

Each structure is given as a SMILES string. Calls of active or inactive are those of the source.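 Rule for the calls, unless noted: active = viability at or under a set limit in both replicates, limit being median viability minus 3 SD (cut at about 48% in these data, passing the limit was not always enough); inconclusive = at or under the limit in just one replicate; inactive = at or above the limit in both replicates.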

Experiment [1] can be described thus: HUVEC growth inhibition – cell-based, human, primary screen (AID 575;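 active = viability at or below 30% in both replicate assays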;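 note: 100% = median of untreated cell wells with 0.1% DMSO on each plate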). The note with it: HUVEC proliferation, CellTiter-Glo luminescence, 72 h; at 10 µM; stronger effect = lower value. The essentials:
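Assay system: primary human umbilical vein endothelial cells / Buffer or medium: endothelial basal medium with 2% FBS plus growth supplements / Compound dosing: one dose, 10 µM final, 0.1% DMSO / Timing: 72 h treatment at 37 °C / Signal: CTG luminescence / Benchmarks: 32 DMSO-only cell-control wells (high), 32 MePR drug-control wells (low) per plate / Plate: collagen-coated 384-well format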
In general terms: Cellular ATP, detected with luciferase, serves as a proxy for viable cell number.

Experiment [2] can be described thus: growth inhibitors of H69AR lung tumor, primary screen, human, duplicate replicates (AID 580).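 Note: 100% = mean luminescence of untreated wells and 0% = no signal.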 The note with it: H69AR lung tumor cells viability, ATP luminescence, 72 h; at 10 µM; stronger effect = lower value.
Experiment [3] can be described thus: reversal of MRP1-mediated doxorubicin resistance, pilot screen, H69AR cells, doxorubicin co-treatment (AID 601;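 active = viability loss from added drug above about 55%, and viability with drug at most 40%, in both replicates, limit read from the data, passing the limit was not always enough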). The note with it: CellTiter-Glo, 72 h, at 10 µM; for differential viability (reversal): stronger effect = higher value.
Experiment [4] is described as follows: 384-well plate pilot, post-Golgi transport modulator project, inhibition of yeast transport mutant growth (AID 636; in the data active = inhibition above about 31%). The note with it: absorbance 615 nm, about 18 h, stronger effect = higher value.
Experiment [5] is described as follows: growth suppression of yeast trafficking mutant, preliminary HTS, modulators of trafficking downstream of Golgi apparatus project, 1536-format plate, OD 615 nm (AID 637; in the data active = inhibition above about 30%). The note with it: yeast transport mutant growth, absorbance 615 nm, 18 h; stronger effect = higher value.
The mark [6] stands for this setting: H69AR cells + 2 uM doxorubicin, measured here: viability with 2 uM doxorubicin, stronger effect = lower value.
The mark [7] stands for this setting: H69AR cells, compound alone cytotoxicity.

Take `Nn1cnnc1SCC(=O)Nc1ccc2c(c1)OCCO2`: the viability in experiment [1] was 97.5% (inactive); in experiment [2] it was 97.1% (inactive); in experiment [3] (setting [6]), 98.2%; in experiment [3] (setting [7]), 97.1%. Further, the differential viability (reversal) in experiment [3] (H69AR cells + 2 uM doxorubicin) is -1.08% (inactive). The inhibition in experiment [4] is -4.4% (inactive); in experiment [5], 8.41% (inactive).

Regarding `CCC(=O)c1ccc(OCC(=O)N2CCc3cc(OC)c(OC)cc3C2)cc1`, the viability in experiment [1] was 101% (inactive); in experiment [2], 82.9% (inactive); in experiment [3] (setting [6]), 94.1%; in experiment [3] (setting [7]), 82.9%. Further, the differential viability (reversal) in experiment [3] (H69AR cells + 2 uM doxorubicin) is -11.2% (inactive). Also, the figures for the inhibition in experiment [4] and in experiment [5] were -2.34% (inactive) and -4.6% (inactive), respectively.

On to `CN(c1ccccc1C(=O)N1CCN(c2cccc(Cl)c2)CC1)S(C)(=O)=O`, for which the viability in experiment [1] is 108% (inactive); in experiment [2], 93.8% (inactive); in experiment [3] (setting [6]), 94.5%; in experiment [3] (setting [7]), 93.8%. Further, the differential viability (reversal) in experiment [3] (H69AR cells + 2 uM doxorubicin) is -0.775% (inactive). The results for the inhibition in experiment [4] and in experiment [5] were -6.53% (inactive) and 1.43% (inactive), respectively.

As for `NC(=O)c1sc2nc3c(c(-c4ccco4)c2c1N)CCC3`, the viability in experiment [1] was 75.7% (inactive); in experiment [2], 81.4% (inactive); in experiment [3] (setting [6]), 98.2%; in experiment [3] (setting [7]), 81.4%. The differential viability (reversal) in experiment [3] (H69AR cells + 2 uM doxorubicin) was -16.8% (inactive). Also, the values for the inhibition in experiment [4] and in experiment [5] were -5.47% (inactive) and -8.57% (inactive), respectively.

Take `Cc1cc(NC(=O)c2ccc(Cl)cc2)no1`: the viability in experiment [1] is 96.1% (inactive); in experiment [2], 87.5% (inactive); in experiment [3] (setting [6]) it was 81.7%; in experiment [3] (setting [7]) it was 87.5%. In experiment [3] (H69AR cells + 2 uM doxorubicin), the differential viability (reversal) was 5.82% (inactive). In addition, the results for the inhibition in experiment [4] and in experiment [5] were 2.86% (inactive) and 18.2% (inactive), respectively.

On to `CCCn1c(SCC(=O)Nc2ccccc2C(=O)OCC)nc2c1c(=O)n(C)c(=O)n2C`, for which the viability in experiment [1] was 102% (inactive); in experiment [2], 95.7% (inactive); in experiment [3] (setting [6]) it was 93.1%; in experiment [3] (setting [7]), 95.7%. In experiment [3] (H69AR cells + 2 uM doxorubicin), the differential viability (reversal) is 2.55% (inactive). In addition, the inhibition is -8% (inactive) in experiment [4] and -3.02% (inactive) in experiment [5].

As for `CCOC(=O)C1CCN(C(=O)Nc2ccc(Cl)cc2Cl)CC1`, the viability is 100% (inactive) in experiment [1], 104% (inactive) in experiment [2], 84.1% in experiment [3] (setting [6]) and 104% in experiment [3] (setting [7]). Moreover, the differential viability (reversal) in experiment [3] (H69AR cells + 2 uM doxorubicin) is 19.9% (inactive). Further, the figures for the inhibition in experiment [4] and in experiment [5] were -4.61% (inactive) and 3.65% (inactive), respectively.

On to `O=C(Nc1ccc(N2CCOCC2)cc1)C1CC1`, for which the viability in experiment [1] is 109% (inactive); in experiment [2], 97.1% (inactive); in experiment [3] (setting [6]), 89%; in experiment [3] (setting [7]), 97.1%. In experiment [3] (H69AR cells + 2 uM doxorubicin), the differential viability (reversal) is 8.07% (inactive). Also, the values for the inhibition in experiment [4] and in experiment [5] were -5.33% (inactive) and 3.49% (inactive), respectively.

Regarding `COc1ccc(/C(O)=C2/C(=O)C(=O)N(Cc3cccnc3)C2c2ccncc2)cc1F` (configuration not stated), the viability in experiment [1] is 111% (inactive); in experiment [2] it was 97.4% (inactive); in experiment [3] (setting [6]), 94.3%; in experiment [3] (setting [7]), 97.4%. Moreover, the differential viability (reversal) in experiment [3] (H69AR cells + 2 uM doxorubicin) is 3.08% (inactive). In addition, the inhibition in experiment [4] was -6.62% (inactive); in experiment [5], 0.16% (inactive).

Take `CCOC(=O)CS(=O)(=O)c1nc(-c2ccccc2)cc(C(F)(F)F)n1`: the viability in experiment [1] was 5.62% (active); in experiment [2], 1.61% (active); in experiment [3] (setting [6]) it was 1.14%; in experiment [3] (setting [7]), 1.61%. Further, the differential viability (reversal) in experiment [3] (H69AR cells + 2 uM doxorubicin) is 0.47% (inactive). In addition, the inhibition is 0.39% (inactive) in experiment [4] and -0.63% (inactive) in experiment [5].

As to `CC(=O)NCC(=O)OC(C)C(=O)Nc1ccc(C(C)=O)cc1` (configuration not stated), the viability is 97.1% (inactive) in experiment [1], 95.2% (inactive) in experiment [2], 97.3% in experiment [3] (setting [6]) and 95.2% in experiment [3] (setting [7]). For the same compound, the differential viability (reversal) in experiment [3] (H69AR cells + 2 uM doxorubicin) is -2.15% (inactive). The inhibition in experiment [4] is -6.75% (inactive); in experiment [5], -5.4% (inactive).

Turning to `CCOc1ccccc1C(=O)NCc1ccc2c(c1)OCO2`, the viability in experiment [1] was 88.2% (inactive); in experiment [2] it was 67.4% (inactive); in experiment [3] (setting [6]), 88.1%; in experiment [3] (setting [7]) it was 67.4%. Moreover, in experiment [3] (H69AR cells + 2 uM doxorubicin), the differential viability (reversal) was -20.6% (inactive). In addition, the inhibition in experiment [4] was -7.73% (inactive); in experiment [5], 3.02% (inactive).

For the compound `CCOc1ccccc1N1C(=O)CC(Sc2ncccc2C(=O)O)C1=O` (configuration not stated), the viability in experiment [1] was 97% (inactive); in experiment [2] it was 99.9% (inactive); in experiment [3] (setting [6]) it was 87.2%; in experiment [3] (setting [7]), 99.9%. The differential viability (reversal) in experiment [3] (H69AR cells + 2 uM doxorubicin) is 12.7% (inactive). Moreover, the figures for the inhibition in experiment [4] and in experiment [5] were -3.29% (inactive) and 1.59% (inactive), respectively.

As to `Cc1[nH]nc2c1C1(CCN(C(=O)c3ccccc3)CC1)C(C#N)=C(N)O2`, the viability is 104% (inactive) in experiment [1], 98.7% (inactive) in experiment [2], 95.7% in experiment [3] (setting [6]) and 98.7% in experiment [3] (setting [7]). The differential viability (reversal) in experiment [3] (H69AR cells + 2 uM doxorubicin) is 3.04% (inactive). Moreover, the inhibition in experiment [4] is 0.52% (inactive); in experiment [5], 6.83% (inactive).

For the compound `Cc1ccc2nsnc2c1S(=O)(=O)N1CCN(Cc2ccc3c(c2)OCO3)CC1`, the viability in experiment [1] was 91% (inactive); in experiment [2], 91% (inactive); in experiment [3] (setting [6]), 89.3%; in experiment [3] (setting [7]), 91%. In addition, the differential viability (reversal) in experiment [3] (H69AR cells + 2 uM doxorubicin) is 1.65% (inactive). For the same compound, the figures for the inhibition in experiment [4] and in experiment [5] were -3.03% (inactive) and 2.86% (inactive), respectively.

For `COC(=O)Cc1c(C)c2ccc(OCC(=O)N3CCOCC3)cc2oc1=O`, the viability is 107% (inactive) in experiment [1], 100% (inactive) in experiment [2], 87.8% in experiment [3] (setting [6]) and 100% in experiment [3] (setting [7]). Also, the differential viability (reversal) in experiment [3] (H69AR cells + 2 uM doxorubicin) is 12.4% (inactive). For the same compound, the figures for the inhibition in experiment [4] and in experiment [5] were -4.67% (inactive) and 17% (inactive), respectively.

For `CCCN(CCO)Cc1cccc(Br)c1`, the viability was 101% (inactive) in experiment [1], 99.1% (inactive) in experiment [2], 93.8% in experiment [3] (setting [6]) and 99.1% in experiment [3] (setting [7]). For the same compound, the differential viability (reversal) in experiment [3] (H69AR cells + 2 uM doxorubicin) is 5.32% (inactive). The inhibition in experiment [4] is -6.05% (inactive); in experiment [5], 3.65% (inactive).

For `COc1ccc(C2C3=C(OC(C)=O)c4ccccc4C3=Nc3c2c(=O)n(C)c(=O)n3C)cc1` (configuration not stated), the viability in experiment [1] is 65.4% (inactive); in experiment [2], 74.1% (inactive); in experiment [3] (setting [6]) it was 73.7%; in experiment [3] (setting [7]), 74.1%. Further, the differential viability (reversal) in experiment [3] (H69AR cells + 2 uM doxorubicin) was 0.425% (inactive). For the same compound, the figures for the inhibition in experiment [4] and in experiment [5] were -4% (inactive) and 0.79% (inactive), respectively.

In the case of `CN(CC(=O)O)S(=O)(=O)c1cc(Cl)ccc1Cl`, the viability in experiment [1] is 112% (inactive); in experiment [2] it was 96.8% (inactive); in experiment [3] (setting [6]), 84.6%; in experiment [3] (setting [7]) it was 96.8%. Moreover, the differential viability (reversal) in experiment [3] (H69AR cells + 2 uM doxorubicin) is 12.2% (inactive). The inhibition is -2.53% (inactive) in experiment [4] and -5.24% (inactive) in experiment [5].

Turning to `Cc1cc(C)n(-c2ccc3cccc(NS(C)(=O)=O)c3n2)n1`, the viability in experiment [1] was 14.3% (active); in experiment [2], 27.6% (active); in experiment [3] (setting [6]), 50.4%; in experiment [3] (setting [7]) it was 27.6%. Besides, in experiment [3] (H69AR cells + 2 uM doxorubicin), the differential viability (reversal) was -22.8% (inactive). Moreover, the inhibition was -6% (inactive) in experiment [4] and 7.46% (inactive) in experiment [5].

`Cc1ccc(S(=O)(=O)NC(C(=O)OCC(=O)NC2CCS(=O)(=O)C2)C(C)C)cc1` (configuration not stated): the viability in experiment [1] is 98.1% (inactive); in experiment [2], 92.9% (inactive); in experiment [3] (setting [6]), 92.8%; in experiment [3] (setting [7]), 92.9%. The differential viability (reversal) in experiment [3] (H69AR cells + 2 uM doxorubicin) is 0.03% (inactive). For the same compound, the results for the inhibition in experiment [4] and in experiment [5] were -1.69% (inactive) and 0.63% (inactive), respectively.
